This note sets out measurements from the RNAGym collection of RNA variant scans (doi:10.1126/science.aae0568).

This sample holds only a part of the variants without activity. A value given as a limit tells only on which side of the number the result lay.

First the molecules themselves.
B1: tRNA (parent)
chain: GUUCCGUUGGCGUAAUGGUAACGCGUCUCCCUCCUAAGGAGAAGACUGCGGGUUCGAGUCCCGUACGGAACG

The data set covers variants of B1. As to the kind of experiment: yeast fitness relative to wild type (ratio to wild type); higher = fitter; tRNA-Arg(CCU), competitive growth, 37 C, YPD. The method, boiled down:
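For this measurement, the tRNA-Arg(CCU) gene was varied by chemical synthesis at a 3% per-site mutation rate across 69 sites, and each variant was placed at the native genomic locus in Saccharomyces cerevisiae. The pooled strains went through a 24-hour competition in YPD at 37°C in six parallel replicates, with amplicons from start and end populations read by 100-nucleotide paired-end sequencing. Darwinian fitness relative to wild type followed from the change in each genotype's frequency. Genotypes needed ≥ 100 starting reads, and estimates < 0.5 were set to 0.5.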
GUUCCGUUGGCGUAAUGGUAACGCGUCUCCCUCCUAAGGAGAAGACUCCGGGUUCGAGUCCCGCACCGAACG [G48C U64C G67C]: the yeast fitness is at most 0.5. Then GUUCCGUUGGCGUAAUGGUAACGCGUCUCCCUCCUAAGGAGAAGACUCCGCGUUCGAGACCCGUACGGAACG [G48C G51C U59A], with at most 0.5. For the variant GUUCCGUUGGCGUAAUGGUAACGCGUCUCCCUCCUAAGGAGAAGACUGGAGGUUCGAGGCCCGUACGGAACG [C49G G50A U59G], the yeast fitness is at most 0.5. The value for GUUCCGUUGGCGUAAUGGUAACGCGUCUCCCUCCUAAGGAGAAGACUCCGGCUUCGAGUCCCCUACGGAACG [G48C G52C G63C] was at most 0.5; that for GUUCCGUUGGCGUAAUGGUAACGCGUCUCCCUCCUAAGGAGAAGACUGAUGGUUCGAGUCCCGUACGGAACG [C49A G50U] was 0.694. The value for GUUCCGUUGGCGUAAUGGUAACGCGUCUCCCUCCUAAGGAGAAGACUGAAGGUUCGAGUCCCGUACGGAACG [C49A G50A] was 0.672; that for GUUCCGUUGGCGUAAUGGUAACGCGUCUCCCUCCUAAGGAGAAGACUGAGGGUUCGAGUCCCGCACGGAACG [C49A U64C] was 0.86; that for GUUCCGUUGGCGUAAUGGUAACGCGUCUCCCUCCUAAGGAGAAGACUGGGGGUUCGAGUCCUGUACGGAACG [C49G C62U] was 0.79. For GUUCCGUUGGCGUAAUGGUAACGCGUCUCCCUCCUAAGGAGAAGACUGAGGGUUCGAGUCCCGUUCGGAACG [C49A A65U], the yeast fitness is 0.962. Take GUUCCGUUGGCGUAAUGGUAACGCGUCUCCCUCCUAAGGAGAAGACUGAGGGUUCGAGUCCCGUGCGGAACG [C49A A65G]: the yeast fitness was found to be 0.625. Then GUUCCGUUGGCGUAAUGGUAACGCGUCUCCCUCCUAAGGAGAAGACUGGGGGUUCGAGUCCCGUUCGGAACG [C49G A65U], with 0.748. Then GUUCCGUUGGCGUAAUGGUAACGCGUCUCCCUCCUAAGGAGAAGACUGGGGGUUCGAGUCCCGUGCGGAACG [C49G A65G], with 0.957; and GUUCCGUUGGCGUAAUGGUAACGCGUCUCCCUCCUAAGGAGAAGACUGGGGGUUCGAGUGCCGUACGGAACG [C49G C60G], with 0.64; and GUUCCGUUGGCGUAAUGGUAACGCGUCUCCCUCCUAAGGAGAAGACUGGGGGUUCGAGUACCGUACGGAACG [C49G C60A], with 0.696. The value for GUUCCGUUGGCGUAAUGGUAACGCGUCUCCCUCCUAAGGAGAAGACUGAGGGUUCGAGUCCCUCACGGAACG [C49A G63U U64C] was at most 0.5.

In the case of GUUCCGUUGGCGUAAUGGUAACGCGUCUCCCUCCUAAGGAGAAGACUGAGGGUUCGAGUCCCGUAUGGAACG [C49A C66U], the yeast fitness is 0.641. Then GUUCCGUUGGCGUAAUGGUAACGCGUCUCCCUCCUAAGGAGAAGACUGGGGGUUCGUGUCCCAUACAGAACG [C49G A57U G63A G67A], with at most 0.5; and GUUCCGUUGGCGUAAUGGUAACGCGUCUCCCUCCUAAGGAGAAGACUCCGGGUUCGAGUCCCGUACUGCACG [G48C G67U A69C], with 0.507; and GUUCCGUUGGCGUAAUGGUAACGCGUCUCCCUCCUAAGGAGAAGACUGGGGAUUCGAGUCCCGUACGGAACG [C49G G52A], with 0.898. Then GUUCCGUUGGCGUAAUGGUAACGCGUCUCCCUCCUAAGGAGAAGACUGGGGGUUCGGGUCUCGUACGGAACG [C49G A57G C61U], with 0.584; and GUUCCGUUGGCGUAAUGGUAACGCGUCUCCCUCCUAAGGAGAAGACUGAGGGUUCGGGUCCCGUACGGAACG [C49A A57G], with 0.835; and GUUCCGUUGGCGUAAUGGUAACGCGUCUCCCUCCUAAGGAGAAGACUGAGGGUUCGCGUCCCGUACGGAACG [C49A A57C], with 0.573. Then GUUCCGUUGGCGUAAUGGUAACGCGUCUCCCUCCUAAGGAGAAGACUGAGGGUUCAAGUCCCGUACGGAACG [C49A G56A], with 0.831; and GUUCCGUUGGCGUAAUGGUAACGCGUCUCCCUCCUAAGGAGAAGACUCCGGCUUCGCAUCCCGUACGGAGCG [G48C G52C A57C G58A A70G], with at most 0.5. With GUUCCGUUGGCGUAAUGGUAACGCGUCUCCCUCCUAAGGAGAAGACUGAGGGUUCGAGUCCGGUACGGAACG [C49A C62G], the yeast fitness worked out at 0.576. Turning to GUUCCGUUGGCGUAAUGGUAACGCGUCUCCCUCCUAAGGAGAAGACUGAGGGUUCGAGUGCCGUACGGAUCG [C49A C60G A70U], the yeast fitness is at most 0.5. The value for GUUCCGUUGGCGUAAUGGUAACGCGUCUCCCUCCUAAGGAGAAGACUGAGGGUUCGAGUCCCGUACGAAACG [C49A G68A] was 0.64; that for GUUCCGUUGGCGUAAUGGUAACGCGUCUCCCUCCUAAGGAGAAGACUGAGGGUUCGAGUCCCGUACGUAACG [C49A G68U] was 0.723.

Consider GUUCCGUUGGCGUAAUGGUAACGCGUCUCCCUCCUAAGGAGAAGACUGAGGGUUCGAGUCCCGUACGCAACG [C49A G68C], for which the yeast fitness was 0.578. For the variant GUUCCGUUGGCGUAAUGGUAACGCGUCUCCCUCCUAAGGAGAAGACUCCGGGUUCGAGUCCCGUACGAAACG [G48C G68A], the yeast fitness came to 0.846. In the case of GUUCCGUUGGCGUAAUGGUAACGCGUCUCCCUCCUAAGGAGAAGACUGGGGGUUCGAGUCCCGUAAUGAACG [C49G C66A G67U], the yeast fitness was at most 0.5. Regarding GUUCCGUUGGCGUAAUGGUAACGCGUCUCCCUCCUAAGGAGAAGACUCCGGCUUCGAGUCCGGUACGGAACG [G48C G52C C62G], the yeast fitness is at most 0.5. Then GUUCCGUUGGCGUAAUGGUAACGCGUCUCCCUCCUAAGGAGAAGACUCCGGGUUCGAGUCCCAUACGGAACG [G48C G63A], with 0.877; and GUUCCGUUGGCGUAAUGGUAACGCGUCUCCCUCCUAAGGAGAAGACUGGGGGUUUGAGUCCCGUACGGAACG [C49G C55U], with 0.692. The value for GUUCCGUUGGCGUAAUGGUAACGCGUCUCCCUCCUAAGGAGAAGACUGGAGGUUCGAGUCCCGUACGGAACG [C49G G50A] was 0.667; that for GUUCCGUUGGCGUAAUGGUAACGCGUCUCCCUCCUAAGGAGAAGACUGGCGGUUCGAGUCCCGUACGGAACG [C49G G50C] was 0.613; that for GUUCCGUUGGCGUAAUGGUAACGCGUCUCCCUCCUAAGGAGAAGACUGAGGGUCCGAGUCCCGUACGGAACG [C49A U54C] was 0.674.
